Laboratory results: ChEMBL document CHEMBL5247578, “Effective synthesis of benzimidazoles-imidazo[1,2-a]pyrazine conjugates: A comparative study of mono-and bis-benzimidazoles for antitumor activity” (Eur J Med Chem, 2019)

What was measured:
Assay type in all cases: functional
MDA-MB-435 = test: Antiproliferative activity against human MDA-MB-435 cells assessed as cell growth at 0.00000001 M incubated for 48 hrs by SRB assay relative to control; conditions: dose 10 nM, read-out: Activity
CAKI-1 [1] = test: Antiproliferative activity against human CAKI-1 cells assessed as cell growth at 0.00000001 M incubated for 48 hrs by SRB assay relative to control; conditions: dose 10 nM, read-out: Activity
How it was run: (§1)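 NCI-60 five-dose screen over 10^-4–10^-8 M (10-fold dilutions). Cells grown in RPMI 1640 with 5% FBS and 2 mM L-glutamine, seeded at 5,000–40,000 cells/well and preincubated 24 h. Drug from DMSO stock, 48 h at 37 °C, 5% CO2. Adherent cells TCA-fixed and stained with 0.4% SRB; A515 read. Percent growth = (Ti−Tz)/(C−Tz)×100, or (Ti−Tz)/Tz×100 when Ti<Tz.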

DU-145 = test: Antiproliferative activity against human DU-145 cells assessed as cell growth at 0.00000001 M incubated for 48 hrs by SRB assay relative to control; conditions: dose 10 nM, read-out: Activity; how it was run: as §1
IGROV-1 = test: Antiproliferative activity against human IGROV-1 cells assessed as cell growth at 0.00000001 M incubated for 48 hrs by SRB assay relative to control; conditions: dose 10 nM, read-out: Activity
UACC-62 [2] = test: Antiproliferative activity against human UACC-62 cells assessed as cell growth at 0.00000001 M incubated for 48 hrs by SRB assay relative to control; conditions: dose 10 nM, read-out: Activity
BT-549 = test: Antiproliferative activity against human BT-549 cells assessed as cell growth inhibition by measuring lethal concentration incubated for 48 hrs by sulforhodamine B assay; conditions: read-out: LC50 (the source's name)
TK-10 = test: Antiproliferative activity against human TK-10 cells assessed as cell growth inhibition by measuring lethal concentration incubated for 48 hrs by sulforhodamine B assay; conditions: read-out: LC50 (the source's name)
How it was run: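 NCI-60 five-dose screen (10^-4 to 10^-8 M, 10-fold dilutions; DMSO stocks). Cells in RPMI 1640 with 5% FBS and 2 mM L-glutamine, preincubated 24 h, then exposed 48 h at 37 °C, 5% CO2. Fixed with cold TCA, stained with 0.4% SRB, absorbance read at 515 nm. Time-zero plates used as reference. LC50 taken from [(Ti-Tz)/Tz]×100 […].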

786-0 = test: Antiproliferative activity against human 786-0 cells assessed as cell growth inhibition by measuring lethal concentration incubated for 48 hrs by sulforhodamine B assay; conditions: read-out: LC50 (the source's name)
OVCAR-5 = test: Antiproliferative activity against human OVCAR-5 cells assessed as cell growth inhibition by measuring lethal concentration incubated for 48 hrs by sulforhodamine B assay; conditions: read-out: LC50 (the source's name)
NCI-H460 = test: Antiproliferative activity against human NCI-H460 cells assessed as cell growth inhibition by measuring lethal concentration incubated for 48 hrs by sulforhodamine B assay; conditions: read-out: LC50 (the source's name)
CCRF-CEM = test: Antiproliferative activity against human CCRF-CEM cells assessed as cell growth inhibition by measuring lethal concentration incubated for 48 hrs by sulforhodamine B assay; conditions: read-out: LC50 (the source's name)
ACHN = test: Growth inhibition against human ACHN cells assessed as total growth inhibitory concentration incubated for 48 hrs by sulforhodamine B assay
RPMI-8226 = test: Growth inhibition against human RPMI-8226 cells assessed as total growth inhibitory concentration incubated for 48 hrs by sulforhodamine B assay
CAKI-1 [3] = test: Growth inhibition against human CAKI-1 cells incubated for 48 hrs by sulforhodamine B assay
UACC-62 [4] = test: Growth inhibition against human UACC-62 cells incubated for 48 hrs by sulforhodamine B assay
NCI-H322M = test: Growth inhibition against human NCI-H322M cells incubated for 48 hrs by sulforhodamine B assay
HOP-92 = test: Growth inhibition against human HOP-92 cells incubated for 48 hrs by sulforhodamine B assay
HL-60 [5] = test: Growth inhibition against human HL-60 cells incubated for 48 hrs by sulforhodamine B assay
NCI-H23 = test: Antiproliferative activity against human NCI-H23 cells assessed as cell growth at 0.0000001 M incubated for 48 hrs by SRB assay relative to control; conditions: dose 100 nM, read-out: Activity
HCC 2998 [6] = test: Antiproliferative activity against human HCC 2998 cells assessed as cell growth at 0.0000001 M incubated for 48 hrs by SRB assay relative to control; conditions: dose 100 nM, read-out: Activity
How it was run: (§2)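 NCI-60 five-dose screen (10^-4 to 10^-8 M). Cells grown in RPMI 1640 with 5% FBS and 2 mM L-glutamine, plated at 5,000-40,000 cells/well and preincubated 24 h. Drug given from DMSO stock, then 48 h at 37 °C, 5% CO2. For adherent lines, cells fixed with cold TCA, SRB-stained and read at 515 nm. Percent growth taken against time-zero and untreated control.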

SR [7] = test: Antiproliferative activity against human SR cells assessed as cell growth at 0.000001 M incubated for 48 hrs by SRB assay relative to control; conditions: read-out: Activity
HCT-15 [8] = test: Antiproliferative activity against human HCT-15 cells assessed as cell growth at 0.000001 M incubated for 48 hrs by SRB assay relative to control; conditions: read-out: Activity; how it was run: as §2
SNB-75 = test: Antiproliferative activity against human SNB-75 cells assessed as cell growth at 0.000001 M incubated for 48 hrs by SRB assay relative to control; conditions: read-out: Activity
SK-MEL-28 = test: Antiproliferative activity against human SK-MEL-28 cells assessed as cell growth at 0.000001 M incubated for 48 hrs by SRB assay relative to control; conditions: read-out: Activity
MCF7 = test: Antiproliferative activity against human MCF7 cells assessed as cell growth at 0.000001 M incubated for 48 hrs by SRB assay relative to control; conditions: read-out: Activity
UACC-62 [9] = test: Antiproliferative activity against human UACC-62 cells assessed as cell growth at 0.00001 M incubated for 48 hrs by SRB assay relative to control; conditions: read-out: Activity
OVCAR-4 = test: Antiproliferative activity against human OVCAR-4 cells assessed as cell growth at 0.00001 M incubated for 48 hrs by SRB assay relative to control; conditions: read-out: Activity
T47D = test: Antiproliferative activity against human T47D cells assessed as cell growth at 0.00001 M incubated for 48 hrs by SRB assay relative to control; conditions: read-out: Activity
HL-60 [10] = test: Antiproliferative activity against human HL-60 cells assessed as cell growth at 0.0001 M incubated for 48 hrs by SRB assay relative to control; conditions: read-out: Activity; how it was run: as §2
SR [11] = test: Antiproliferative activity against human SR cells assessed as cell growth at 0.0001 M incubated for 48 hrs by SRB assay relative to control; conditions: read-out: Activity
HCC 2998 [12] = test: Antiproliferative activity against human HCC 2998 cells assessed as cell growth at 0.0001 M incubated for 48 hrs by SRB assay relative to control; conditions: read-out: Activity; how it was run: as §2
HCT-15 [13] = test: Antiproliferative activity against human HCT-15 cells assessed as cell growth at 0.0001 M incubated for 48 hrs by SRB assay relative to control; conditions: read-out: Activity; how it was run: as §2
SK-MEL-5 = test: Antiproliferative activity against human SK-MEL-5 cells assessed as cell growth at 0.0001 M incubated for 48 hrs by SRB assay relative to control; conditions: read-out: Activity

| SMILES | growth at 0.01 µM (MDA-MB-435) | growth at 0.01 µM (CAKI-1 [1]) | growth at 0.01 µM (DU-145) | growth at 0.01 µM (IGROV-1) | growth at 0.01 µM (UACC-62 [2]) | CC50 (BT-549) | CC50 (TK-10) | CC50 (786-0) | CC50 (OVCAR-5) | CC50 (NCI-H460) | CC50 (CCRF-CEM) | TGI (ACHN) | TGI (RPMI-8226) | GI50 (CAKI-1 [3]) | GI50 (UACC-62 [4]) | GI50 (NCI-H322M) | GI50 (HOP-92) | GI50 (HL-60 [5]) | growth at 0.1 µM (NCI-H23) | growth at 0.1 µM (HCC 2998 [6]) | also measured |
| --- | --- | --- | --- | --- | --- | --- | --- | --- | --- | --- | --- | --- | --- | --- | --- | --- | --- | --- | --- | --- | --- |
| COc1ccc(-c2cn3ccnc3c(-c3ccc4ncn(C5CCCCC5)c4c3)n2)cc1 | 92% | 88% | 103% | 96% | 94% | > 100 µM | > 100 µM | > 100 µM | > 100 µM | > 100 µM | > 100 µM | > 100 µM | > 100 µM | 0.757 µM | 0.434 µM | > 100 µM | 1.18 µM | 1.06 µM | 95% | 94% | growth at 1 µM (SR [7]): 48%; growth at 1 µM (HCT-15 [8]): 42%; growth at 1 µM (SNB-75): 45%; growth at 1 µM (SK-MEL-28): 58%; growth at 1 µM (MCF7): 40%; growth at 10 µM (UACC-62 [9]): 7%; growth at 10 µM (OVCAR-4): 35%; growth at 10 µM (T47D): -24%; growth at 100 µM (HL-60 [10]): -7%; growth at 100 µM (SR [11]): 16%; growth at 100 µM (HCC 2998 [12]): 20%; growth at 100 µM (HCT-15 [13]): 13%; growth at 100 µM (SK-MEL-5): -31% |
| c1ccc(Cn2cnc3ccc(-c4nc(-c5ccc6c(c5)ncn6C5CCCCC5)cn5ccnc45)cc32)cc1 | 91% | 87% | 99% | 97% | 92% | 5.96 µM | > 100 µM | > 100 µM | > 100 µM | > 100 µM | > 100 µM | > 100 µM | 4.5 µM | 2.45 µM | 1.98 µM | 3.05 µM | 1.25 µM | 2.88 µM | 93% | 98% | growth at 1 µM (SR [7]): 63%; growth at 1 µM (HCT-15 [8]): 65%; growth at 1 µM (SNB-75): 60%; growth at 1 µM (SK-MEL-28): 87%; growth at 1 µM (MCF7): 87%; growth at 10 µM (UACC-62 [9]): -37%; growth at 10 µM (OVCAR-4): 1%; growth at 10 µM (T47D): -2%; growth at 100 µM (HL-60 [10]): -18%; growth at 100 µM (SR [11]): 6%; growth at 100 µM (HCC 2998 [12]): -89%; growth at 100 µM (HCT-15 [13]): 3%; growth at 100 µM (SK-MEL-5): -46% |
